The source made the active and inactive calls. The calls are words filed in the database; no cut-off is given here.
Tests used:
[1] = Cytotoxicity against human MRC5 cells assessed as reduction in cell viability incubated for 72 hrs by MTT assay; assay type: cell-based
Method in brief: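 MRC5-SV2 (SV40-transformed human lung fibroblasts) were grown in DMEM with 10% hiFBS at 37 °C, 5% CO₂. Cells were exposed to increasing compound concentrations for 72 h at 37 °C, followed by MTT reduction. CC50 is the concentration reducing proliferation by 50% versus untreated cells. Three independent experiments in triplicate.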

Leishmania donovani [2] = assay: Antileishmanial activity against Leishmania donovani MHOM/ET/67/HU3 amastigotes harboring luciferase reporter gene infected in macrophage-differentiated human THP1 cells incubated for 72 hrs by luminescence based assay; assay type: functional, organism-based; settings: MHOM/ET/67/HU3, THP-1, 72 h
Method in brief: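 THP-1 cells were differentiated with PMA (20 ng/mL, 48 h), then kept 24 h in fresh medium. They were infected 24 h at 35 °C with stationary luciferase-expressing promastigotes at a macrophage:parasite ratio of 1:10, and free parasites were washed off. Compounds were added at 0.62–40 μM for 72 h at 37 °C. Cells were lysed with 0.1% Triton X-100 and luminescence read. EC50 from three independent experiments in triplicate.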

[3] = Cytotoxicity against macrophage-differentiated human THP1 cells assessed as reduction in cell viability incubated for 72 hrs by MTT assay; assay type: cell-based; settings: macrophage-differentiated THP-1 cells
Method in brief: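 THP-1 cells (3×10^4 per well) were differentiated with PMA (20 ng/mL, 48 h), then kept 24 h in fresh RPMI-1640 with 10% hiFBS. They were exposed to increasing compound concentrations for 72 h at 37 °C, then read by MTT reduction. CC50 is the 50% reduction versus untreated controls. Three independent experiments in triplicate.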

[4] = Selectivity index, ratio of CC50 for macrophage-differentiated human THP1 cells to EC50 for Leishmania donovani MHOM/ET/67/HU3 amastigotes harboring luciferase reporter gene infected in macrophage-differentiated human THP1 cells; assay type: toxicity; settings: macrophage-differentiated THP-1 cells, read-out: Ratio CC50/EC50
Method in brief: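 CC50 came from PMA-differentiated THP-1 cells exposed to compound for 72 h at 37 °C and read by MTT reduction (three independent experiments, triplicate). This was divided by the EC50 against intracellular amastigotes, measured by luciferase luminescence after 72 h of treatment.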

Leishmania donovani [5] = assay: Antileishmanial activity against Leishmania donovani promastigotes incubated for 72 hrs by MTT assay; assay type: functional, organism-based
Method in brief: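 Promastigote proliferation was followed for 72 h in the presence of compound, then read by MTT reduction. EC50 is the concentration giving 50% inhibition of proliferation, from three independent experiments.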

Leishmania donovani [6] = assay: Antileishmanial activity against Leishmania donovani promastigotes harboring 3-Luc gene assessed as decrease in intracellular ATP level using DMNEP-D-luciferin as substrate at 5 to 50 uM measured for 10 mins by luminescence based assay; assay type: functional, organism-based
Method in brief: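 3-Luc promastigotes at 20×10^6 cells/mL in serum-free, phenol-red-free RPMI 1640 containing 50 µM DMNPE-D-luciferin. Once luminescence was stable, compound (5–50 µM) was added and luminescence of the live parasites followed in real time. Expressed as percent of untreated parasites. Parasites given 1.5 µM 1,4-naphthoquinone served as control.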

Leishmania donovani [7] = assay: Induction of plasma membrane permeabilization in Leishmania donovani promastigotes by sytox green-based fluorescence assay; assay type: functional, organism-based
Method in brief: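 Promastigotes at 20×10^6/mL in serum-free, phenol-red-free RPMI 1640 containing 1 µM SYTOX green received compound (10–50 µM tested). Fluorescence increase (ex 485/em 520 nm) was followed in real time. Triton X-100 (0.1% final) was then added to give full permeabilization, taken as 100%.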

Leishmania donovani [8] = assay: Induction of mitochondrial membrane depolarization in Leishmania donovani promastigotes at 30 uM incubated for 4 hrs by Rhodamine 123 dye-based flow cytometric assay; assay type: functional, organism-based
Method in brief: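 Promastigotes at 20×10^6 cells/mL in serum-free, phenol-red-free RPMI 1640 were incubated with compound for 4 h. Rh123 (0.5 µg/mL) was added for 10 min, unbound probe was washed off, and intracellular accumulation was read by flow cytometry (ex 488/em 520 nm). Parasites given 10 mM KCN served as the dysfunctional-mitochondrion control.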

Leishmania donovani [9] = assay: Antileishmanial activity against Leishmania donovani promastigotes incubated for 4 hrs by MTT assay; assay type: functional, organism-based
Method in brief: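 L. donovani promastigotes at 20×10^6 cells/mL in RPMI 1640 without serum or phenol red were exposed to compound for 4 h at 26 °C. MTT was then added (0.5 mg/mL final) for 2 h, and formazan was solubilized with 0.5% SDS final. A595 was read. IC50 is the concentration inhibiting MTT reduction by 50%. Run in triplicate, repeated at least twice.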

Leishmania donovani [10] = assay: Antileishmanial activity against Leishmania donovani promastigotes harboring 3-Luc gene assessed as decrease in intracellular ATP level at 5 to 50 uM using DMNEP-D-luciferin as substrate pretreated for 4 hrs followed by substrate addition measured for 10 mins by luminescence based assay; assay type: functional, organism-based
Method in brief: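 3-Luc promastigotes, which express cytoplasmic luciferase, at 20×10^6 cells/mL in serum-free, phenol-red-free RPMI 1640, incubated with 5, 10, 20, 30, 40 or 50 µM compound for 4 h at 26 °C. DMNPE-D-luciferin then added to 50 µM final, and luminescence recorded for 10 min. Values given as percent of untreated parasites. 1.5 µM 1,4-naphthoquinone used as respiratory-chain-inhibited control.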

Leishmania donovani [11] = assay: Induction of mitochondrial membrane depolarization in Leishmania donovani promastigotes assessed as swelling of mitochondrial cristae at EC70 incubated for 12 hrs by transmission electron microscopic method; assay type: functional, organism-based
Leishmania donovani [12] = assay: Induction of plasma membrane permeabilization in Leishmania donovani promastigotes assessed as formation of blebbings in plasma membrane at EC70 incubated for 12 hrs by transmission electron microscopic method; assay type: functional, organism-based

Row | Structure (SMILES) | CC50 at 72 h [1] [µM] | EC50 (Leishmania donovani [2]) [µM] | CC50 at 72 h [3] [µM] | selectivity ratio [4] | EC50 (Leishmania donovani [5]) [µM] | Activity (Leishmania donovani [6]) | Activity (Leishmania donovani [7]) | Activity (Leishmania donovani [8]) | IC50 (Leishmania donovani [9]) [µM] | Activity (Leishmania donovani [10]) | Activity (Leishmania donovani [11]) | Activity (Leishmania donovani [12])
1 | CSc1ccc(CC2(O)c3c(Cl)ccc(Cl)c3C3=NCCN32)cc1 (stereo not given) | 77.4 | 6.65 | 84.4 | 12.7 | – | – | – | – | – | – | – | –
2 | OC1(Cc2ccc(Cl)cc2)c2cc(Cl)c(Cl)cc2C2=NCCN21 (stereo not given) | 8.91 | 2.95 | 31.9 | 10.8 | 6.9 | – | – | – | – | – | – | –
3 | OC1(Cc2ccc(Cl)cc2)c2c(Cl)ccc(Cl)c2C2=NCCN21 (stereo not given) | 33.8 | 2.62 | 68.7 | 26.2 | 13.3 | Active | Dose-dependent effect | Active | 14.4 | Active | – | –
4 | OC1(Cc2ccccc2)c2ccccc2C2=NCCN21 (stereo not given) | 182 | 27.8 | > 200 | – | – | – | – | – | – | – | – | –
5 | OC1(Cc2ccc(Cl)cc2)c2ccccc2C2=NCCN21 (stereo not given) | 80 | 2.1 | 145 | 69.1 | 11.8 | – | – | – | – | – | – | –
6 | CSc1ccc(CC2(O)c3cc(Cl)c(Cl)cc3C3=NCCN32)cc1 (stereo not given) | 8.48 | 1 | 31.1 | 31.1 | 2.1 | Active | Dose-dependent effect | Active | 7.3 | Active | Active | Active
7 | C[C@@H]1[C@H](O)[C@@H](C)/C=C/C=C/C=C/C=C/C=C/C=C/C=C/[C@H](O[C@@H]2O[C@H](C)[C@@H](O)[C@H](N)[C@@H]2O)C[C@@H]2O[C@](O)(C[C@@H](O)C[C@@H](O)[C@H](O)CC[C@@H](O)C[C@@H](O)CC(=O)O[C@H]1C)C[C@H](O)[C@H]2C(=O)O [AMPHOTERICIN B] | 12 | – | 16 | – | – | – | – | – | – | – | – | –
8 | OC1(Cc2ccccc2Cl)c2c(Cl)ccc(Cl)c2C2=NCCN21 (stereo not given) | 41 | 4.16 | 82 | 19.7 | – | – | – | – | – | – | – | –
